For orientation: IC50 means the midpoint of a concentration-inhibition curve. Low values mean greater potency, high ones weaker potency.

IC50 data for 6 compounds are collected here from BindingDB's records for doi:10.1016/j.bmcl.2006.08.108 (Merck Sharp and Dohme Research Laboratories, 2006).

Where only a bound is given, the exact number is not on record here.

Chain of 5-hydroxytryptamine receptor 2A (P28223 whole entry): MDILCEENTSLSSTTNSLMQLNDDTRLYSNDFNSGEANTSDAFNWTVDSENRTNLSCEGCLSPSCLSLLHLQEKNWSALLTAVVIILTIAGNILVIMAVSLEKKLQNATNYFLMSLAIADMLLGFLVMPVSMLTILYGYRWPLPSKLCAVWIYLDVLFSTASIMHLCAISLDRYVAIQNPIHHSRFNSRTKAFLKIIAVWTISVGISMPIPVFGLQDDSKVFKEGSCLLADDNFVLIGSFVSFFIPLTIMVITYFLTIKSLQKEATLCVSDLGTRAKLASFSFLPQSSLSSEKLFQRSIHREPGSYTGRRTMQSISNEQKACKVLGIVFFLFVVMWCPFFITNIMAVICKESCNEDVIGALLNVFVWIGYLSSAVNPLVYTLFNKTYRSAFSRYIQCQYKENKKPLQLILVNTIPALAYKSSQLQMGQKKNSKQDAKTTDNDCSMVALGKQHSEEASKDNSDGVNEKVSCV

This experiment concerns the target 5-hydroxytryptamine receptor 2A (Homo sapiens, UniProt P28223). Description: Displacement of [3H]ketanserin from human 5HT2A receptor expressed in CHOK1 cells. In short, it runs like this: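 Membranes from confluent CHO K1 cells expressing human 5-HT2A were incubated with [3H]ketanserin (76 Ci/mmol) for 15 min at 37 °C with shaking at 180 rpm. Buffer was 50 mM Tris pH 7.7, 0.1% ascorbate, pargyline, MgSO4 and 0.5 mM EDTA. Bound and free ligand were separated by GF/B filtration and the filters counted. Mianserin defined non-specific binding. Five-point log titrations were fitted with a four-parameter curve to give IC50 and Ki.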
Regarding `Cc1ccc(C2=NCCN=C(N3CCNCC3)C2)cc1` [5-(piperazin-1-yl)-7-p-tolyl-2,3-dihydro-1H-1,4-diazepine], the IC50 was above 1000 nM.

Consider `Cc1ccc(C2=NCCN=C(N3CCOCC3)C2)cc1` [5-morpholino-7-p-tolyl-2,3-dihydro-1H-1,4-diazepine], for which the IC50 was above 1000 nM. The value for `CCN(CC)C1=NCCN=C(c2ccccc2F)C1` [N,N-diethyl-7-(2-fluorophenyl)-2,3-dihydro-1H-1,4-diazepin-5-amine] was above 1000 nM. The value for `CCN(CC)C1=NCCN=C(c2ccc(C)cc2)C1` [N,N-diethyl-7-p-tolyl-2,3-dihydro-1H-1,4-diazepin-5-amine] was above 1000 nM; that for `CC(C)(C)NC1=NCCN=C(c2ccc(F)cc2F)C1` [N-tert-butyl-7-(2,4-difluorophenyl)-2,3-dihydro-1H-1,4-diazepin-5-amine] was 11 nM. `Cc1ccc(C2=NCCN=C(NC(C)(C)C)C2)cc1` [N-tert-butyl-7-p-tolyl-2,3-dihydro-1H-1,4-diazepin-5-amine] registered an IC50 of 11 nM.
